Reference: ChEMBL document CHEMBL1151686, “Antimalarial activity enhancement in hydroxymethylcarbonyl (HMC) isostere-based dipeptidomimetics targeting malarial aspartic protease plasmepsin” (Bioorg Med Chem, 2008)

Tests used:
[1] = molecular target: Plasmepsin II (Plasmodium falciparum, UniProt P46925); experiment: Inhibition of Plasmodium falciparum plasmepsin-2
Summary of the method: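 Plm II (400 nM) hydrolysis of chromogenic substrate H-Ala-Leu-Glu-Arg-Thr-Phe-Phe(p-NO2)-Ser-Phe-Pro-Thr-OH (163 μM) in 10 mM sodium formate pH 4.0, 2% DMSO, 25 °C, with increasing inhibitor. Rates fitted to tight-binding competitive inhibition equations for Ki.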

[2] = molecular target: Protease (Human immunodeficiency virus 1) (UniProt Q9YQ12); experiment: Inhibition of recombinant HIV1 protease at 50 nM
Summary of the method: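 Recombinant HIV-1 PR (2 μg/mL stock) was mixed with inhibitor (500 nM solution in DMSO) in MES–NaOH pH 5.5 buffer containing DTT, EDTA and 1 M NaCl. The reaction was started with substrate H-Lys-Ala-Arg-Val-Tyr-Phe(p-NO₂)-Glu-Ala-Nle-NH₂ (1.0 mM solution) and run 15 min at 37 °C, then stopped with 1M HCl. The cleaved N-terminal fragment was quantified by reversed-phase C18 HPLC.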

[3] = Cytotoxicity against rat L6 cells after 72 hrs by Alamar blue resazurin assay; assay type: cell-based; details: read-out: TD50
[4] = tested on: Plasmodium falciparum; experiment: Antimalarial activity against chloroquine-sensitive Plasmodium falciparum NF54 in type O+ human erythrocytes after 48 hrs as reduced [3H]hypoxanthine uptake; assay type: functional, organism-based
Summary of the method: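 NF54 parasites grown in 2.4% O+ human erythrocyte suspension in RPMI 1640 with 25 mM HEPES, 27 mM NaHCO3, 10% heat-inactivated O+ human serum, under 3% O2/4% CO2/93% N2. Compounds serially diluted in 0.2% DMSO medium, incubated with culture 48 h, then 0.6 μCi [3H]hypoxanthine added for 20 h. Harvested on glass filters, scintillation counted. IC50 from dose-response curves.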

Sequence of Plasmepsin II (P46925 whole entry): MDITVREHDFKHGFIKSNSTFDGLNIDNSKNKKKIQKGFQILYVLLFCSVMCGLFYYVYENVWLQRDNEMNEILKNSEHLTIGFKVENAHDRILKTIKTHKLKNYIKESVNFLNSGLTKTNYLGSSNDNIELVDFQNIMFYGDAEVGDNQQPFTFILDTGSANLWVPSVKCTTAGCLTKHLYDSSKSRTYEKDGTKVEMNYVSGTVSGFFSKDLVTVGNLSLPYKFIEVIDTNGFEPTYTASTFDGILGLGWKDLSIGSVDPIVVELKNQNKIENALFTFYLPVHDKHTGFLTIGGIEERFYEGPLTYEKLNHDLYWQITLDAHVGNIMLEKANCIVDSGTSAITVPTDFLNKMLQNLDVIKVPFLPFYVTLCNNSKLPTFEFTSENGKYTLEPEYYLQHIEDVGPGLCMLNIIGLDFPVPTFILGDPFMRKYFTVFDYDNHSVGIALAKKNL
Sequence of Protease (Human immunodeficiency virus 1) (Q9YQ12 as listed by the source): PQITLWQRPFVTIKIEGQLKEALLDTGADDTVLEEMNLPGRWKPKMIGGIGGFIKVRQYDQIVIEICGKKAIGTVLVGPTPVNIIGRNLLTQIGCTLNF

Compound	Ki [1] [nM]	inhibition [2] [%]	CC50 at 72 h [3] [nM]	EC50 [4] [nM]
COc1ccc(OCC(=O)N[C@@H](Cc2ccccc2)[C@H](O)C(=O)N2CSC(C)(C)[C@H]2C(=O)N[C@H]2c3ccccc3C[C@H]2O)cc1	479	38		
Cc1cc(NCc2ccccn2)cc(C)c1OCC(=O)N[C@@H](Cc1ccccc1)[C@H](O)C(=O)N1CSC(C)(C)[C@H]1C(=O)N[C@H]1c2ccccc2C[C@H]1O	10	91	> 120000	300
CC1(C)SCN(C(=O)[C@@H](O)[C@H](Cc2ccccc2)NC(=O)COc2cccc(O)c2)[C@@H]1C(=O)N[C@H]1c2ccccc2C[C@H]1O	10	13		> 8000
Cc1cc(N(C)C)cc(C)c1OCC(=O)N[C@@H](Cc1ccccc1)[C@H](O)C(=O)N1CSC(C)(C)[C@H]1C(=O)N[C@H]1c2ccccc2C[C@H]1O	21	86	45000	1200
Cc1cc(F)cc(C)c1OCC(=O)N[C@@H](Cc1ccccc1)[C@H](O)C(=O)N1CSC(C)(C)[C@H]1C(=O)N[C@H]1c2ccccc2C[C@H]1O	19	87	29000	1400
CC1(C)SCN(C(=O)[C@@H](O)[C@H](Cc2ccccc2)NC(=O)COc2c(Cl)cccc2Cl)[C@@H]1C(=O)N[C@H]1c2ccccc2C[C@H]1O	39	95		5200
CC1(C)SCN(C(=O)[C@@H](O)[C@H](Cc2ccccc2)NC(=O)COc2cccc(N)c2)[C@@H]1C(=O)N[C@H]1c2ccccc2C[C@H]1O	29	29		> 8000
CC1(C)SCN(C(=O)[C@@H](O)[C@H](Cc2ccccc2)NC(=O)COc2ccccc2N)[C@@H]1C(=O)N[C@H]1c2ccccc2C[C@H]1O	126	62		
CC1(C)SCN(C(=O)[C@@H](O)[C@H](Cc2ccccc2)NC(=O)COc2cccc([N+](=O)[O-])c2)[C@@H]1C(=O)N[C@H]1c2ccccc2C[C@H]1O	38	12	58000	2800
CC1(C)SCN(C(=O)[C@@H](O)[C@H](Cc2ccccc2)NC(=O)COc2ccccc2[N+](=O)[O-])[C@@H]1C(=O)N[C@H]1c2ccccc2C[C@H]1O	55	9		
CC1(C)SCN(C(=O)[C@@H](O)[C@H](Cc2ccccc2)NC(=O)COc2ccc(CO)cc2)[C@@H]1C(=O)N[C@H]1c2ccccc2C[C@H]1O	10	37	> 120000	1100
CC1(C)SCN(C(=O)[C@@H](O)[C@H](Cc2ccccc2)NC(=O)COc2ccccc2CO)[C@@H]1C(=O)N[C@H]1c2ccccc2C[C@H]1O	132	61		
CC1(C)SCN(C(=O)[C@@H](O)[C@H](Cc2ccccc2)NC(=O)COc2ccc(O)cc2)[C@@H]1C(=O)N[C@H]1c2ccccc2C[C@H]1O	10	31		> 8000
CCCCCNc1cc(C)c(OCC(=O)N[C@@H](Cc2ccccc2)[C@H](O)C(=O)N2CSC(C)(C)[C@H]2C(=O)N[C@H]2c3ccccc3C[C@H]2O)c(C)c1	26	78	12000	430
COc1cccc(OC)c1OCC(=O)N[C@@H](Cc1ccccc1)[C@H](O)C(=O)N1CSC(C)(C)[C@H]1C(=O)N[C@H]1c2ccccc2C[C@H]1O	782	54		
Cc1cccc(C)c1OCC(=O)N[C@@H](Cc1ccccc1)[C@H](O)C(=O)N1CSC(C)(C)[C@H]1C(=O)N[C@H]1c2ccccc2C[C@H]1O		98		
Cc1cc(NCc2cccnc2)cc(C)c1OCC(=O)N[C@@H](Cc1ccccc1)[C@H](O)C(=O)N1CSC(C)(C)[C@H]1C(=O)N[C@H]1c2ccccc2C[C@H]1O	21	91	> 120000	500

Compound	Ki [1] [nM]	inhibition [2] [%]	CC50 at 72 h [3] [nM]	EC50 [4] [nM]
Cc1ccc(OCC(=O)N[C@@H](Cc2ccccc2)[C@H](O)C(=O)N2CSC(C)(C)[C@H]2C(=O)N[C@H]2c3ccccc3C[C@H]2O)cc1	55	27		> 8000
Cc1cccc(OCC(=O)N[C@@H](Cc2ccccc2)[C@H](O)C(=O)N2CSC(C)(C)[C@H]2C(=O)N[C@H]2c3ccccc3C[C@H]2O)c1	42	13		> 8000
COc1ccccc1OCC(=O)N[C@@H](Cc1ccccc1)[C@H](O)C(=O)N1CSC(C)(C)[C@H]1C(=O)N[C@H]1c2ccccc2C[C@H]1O	153	27		
CC1(C)SCN(C(=O)[C@@H](O)[C@H](Cc2ccccc2)NC(=O)COc2ccccc2O)[C@@H]1C(=O)N[C@H]1c2ccccc2C[C@H]1O	112	34		
CCNc1cc(C)c(OCC(=O)N[C@@H](Cc2ccccc2)[C@H](O)C(=O)N2CSC(C)(C)[C@H]2C(=O)N[C@H]2c3ccccc3C[C@H]2O)c(C)c1	7	84	64000	720
CC1(C)SCN(C(=O)[C@@H](O)[C@H](Cc2ccccc2)NC(=O)COc2c(F)cccc2F)[C@@H]1C(=O)N[C@H]1c2ccccc2C[C@H]1O	14	58	55000	3300
CC1(C)SCN(C(=O)[C@@H](O)[C@H](Cc2ccccc2)NC(=O)COc2ccc([N+](=O)[O-])cc2)[C@@H]1C(=O)N[C@H]1c2ccccc2C[C@H]1O	25	53	63000	4200
Cc1cc(O)cc(C)c1OCC(=O)N[C@@H](Cc1ccccc1)[C@H](O)C(=O)N1CSC(C)(C)[C@H]1C(=O)N[C@H]1c2ccccc2C[C@H]1O	5	98		3300
Cc1ccccc1OCC(=O)N[C@@H](Cc1ccccc1)[C@H](O)C(=O)N1CSC(C)(C)[C@H]1C(=O)N[C@H]1c2ccccc2C[C@H]1O	145	72		
CC1(C)SCN(C(=O)[C@@H](O)[C@H](Cc2ccccc2)NC(=O)COc2cccc(CO)c2)[C@@H]1C(=O)N[C@H]1c2ccccc2C[C@H]1O	9	24		> 8000
COc1cccc(OCC(=O)N[C@@H](Cc2ccccc2)[C@H](O)C(=O)N2CSC(C)(C)[C@H]2C(=O)N[C@H]2c3ccccc3C[C@H]2O)c1	4	10		> 8000
Cc1cc(N)cc(C)c1OCC(=O)N[C@@H](Cc1ccccc1)[C@H](O)C(=O)N1CSC(C)(C)[C@H]1C(=O)N[C@H]1c2ccccc2C[C@H]1O	23	96		
CC1(C)SCN(C(=O)[C@@H](O)[C@H](Cc2ccccc2)NC(=O)COc2ccc(N)cc2)[C@@H]1C(=O)N[C@H]1c2ccccc2C[C@H]1O	28	27		> 8000
Cc1cc(NCc2ccncc2)cc(C)c1OCC(=O)N[C@@H](Cc1ccccc1)[C@H](O)C(=O)N1CSC(C)(C)[C@H]1C(=O)N[C@H]1c2ccccc2C[C@H]1O	6	91	> 120000	490
CC(C)c1cccc(C(C)C)c1OCC(=O)N[C@@H](Cc1ccccc1)[C@H](O)C(=O)N1CSC(C)(C)[C@H]1C(=O)N[C@H]1c2ccccc2C[C@H]1O	23	0	6300	2900
CNc1cc(C)c(OCC(=O)N[C@@H](Cc2ccccc2)[C@H](O)C(=O)N2CSC(C)(C)[C@H]2C(=O)N[C@H]2c3ccccc3C[C@H]2O)c(C)c1	25	91	> 120000	450
CCCCNc1cc(C)c(OCC(=O)N[C@@H](Cc2ccccc2)[C@H](O)C(=O)N2CSC(C)(C)[C@H]2C(=O)N[C@H]2c3ccccc3C[C@H]2O)c(C)c1	30	85	22000	540
